IC50 and inhibition data for 34 molecules are collected here from ChEMBL document CHEMBL2385079, “Design, synthesis and pharmacological characterization of analogs of 2-aminoethyl diphenylborinate (2-APB), a known store-operated calcium channel blocker, for inhibition of TRPV6-mediated calcium transport” (Bioorg Med Chem, 2013).

Active and inactive are the calls of the source. No cut-off for these calls is given here. Where only a bound is given, the exact number is not on record here.

Common to all, as to assay type: cell-based
Test [1] addresses T1, ORAI 1/2/3 (Homo sapiens, UniProt Q96D31+Q96SN7+Q9BRQ5). Kind of test: Inhibition of ORAl1/2/3 in HEK293 cells assessed as inhibition of Cd2+ influx after 10 mins by FLIPR assay in presence of thapsigargin. The method in brief: (§1)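 Untransfected HEK293 cells plated at 40,000 cells/well, used after 36 h and loaded 1 h at 37 °C with Calcium-5 dye in nominally Ca2+-free modified Krebs buffer (117 mM NaCl, 4.8 mM KCl, 1 mM MgCl2, 10 mM HEPES). After a 50 s baseline, compound is added together with 1 µM thapsigargin for 10 min. Ca2+ or Cd2+ is then added, and the rate of fluorescence rise is read by FLIPR Tetra (ex 470–495, em 515–575 nm). IC50 is the mean of six experiments.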

Test [2] deals with T2, Transient receptor potential cation channel subfamily V member 6 (Homo sapiens, UniProt Q9H1D0).
T2 sequence (Q9H1D0 whole entry): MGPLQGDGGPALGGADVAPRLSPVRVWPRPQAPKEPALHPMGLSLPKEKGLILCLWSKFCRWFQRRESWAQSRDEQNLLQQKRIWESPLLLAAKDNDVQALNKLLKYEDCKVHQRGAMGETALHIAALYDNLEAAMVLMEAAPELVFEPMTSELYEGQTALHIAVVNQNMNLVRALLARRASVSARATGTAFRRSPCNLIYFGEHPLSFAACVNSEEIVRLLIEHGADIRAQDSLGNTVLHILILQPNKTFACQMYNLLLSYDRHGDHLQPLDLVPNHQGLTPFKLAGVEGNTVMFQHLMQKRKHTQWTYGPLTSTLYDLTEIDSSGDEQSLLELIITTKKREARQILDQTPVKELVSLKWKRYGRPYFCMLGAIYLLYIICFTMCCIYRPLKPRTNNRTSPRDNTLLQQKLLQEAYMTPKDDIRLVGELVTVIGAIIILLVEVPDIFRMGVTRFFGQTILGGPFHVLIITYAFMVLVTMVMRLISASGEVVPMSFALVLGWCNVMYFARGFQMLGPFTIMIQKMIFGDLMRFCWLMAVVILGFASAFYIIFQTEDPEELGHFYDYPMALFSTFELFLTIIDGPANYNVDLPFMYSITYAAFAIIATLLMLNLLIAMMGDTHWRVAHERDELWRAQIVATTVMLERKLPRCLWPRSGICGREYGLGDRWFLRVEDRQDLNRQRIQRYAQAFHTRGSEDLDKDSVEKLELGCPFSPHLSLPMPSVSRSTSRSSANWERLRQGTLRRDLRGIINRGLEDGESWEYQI
The test can be described thus: Inhibition of human TRPV6 transfected in HEK293 cells assessed as inhibition of Ca2+ influx after 5 mins by FLIPR assay. The method in brief: (§2)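 HEK293 clone stably expressing RFP-tagged hTRPV6, made by Lipofectamine transfection, G418 selection and picking of red-fluorescent single-cell colonies. Cells plated at 40,000/well and used after 36 h, then loaded 1 h at 37 °C with Calcium-5 in nominally Ca2+-free Krebs buffer. After a 50 s baseline, compound is given for 5 min. Then 2 mM CaCl2 or 50 µM CdCl2 is added, and the initial rate of fluorescence increase is read by FLIPR Tetra. IC50 is the average of six independent experiments.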

Test [3] deals with T2, Transient receptor potential cation channel subfamily V member 6. Kind of test: Inhibition of human TRPV6 transfected in HEK293 cells assessed as inhibition of Cd2+ influx after 5 mins by FLIPR assay. In short, it runs like this: as §2
For test [4], the target named is T1, ORAI 1/2/3. The test can be described thus: Inhibition of ORAl1/2/3 in HEK293 cells assessed as inhibition of Ca2+ influx after 10 mins by FLIPR assay in presence of thapsigargin. The method in brief: as §1
Test [5] addresses T3, Transient receptor potential cation channel subfamily V member 6 (Homo sapiens) (UniProt Q9H1D0).
T3 sequence (whole entry): T2 sequence (Q9H1D0 whole entry)
Kind of test: Inhibition of human TRPV6 transfected in HEK293 cells assessed as inhibition of Ca2+ influx up to 500 uM after 5 mins by FLIPR assay. The method in brief: as §2

The target in test [6] is T3, Transient receptor potential cation channel subfamily V member 6 (Homo sapiens). Kind of test: Inhibition of human TRPV6 transfected in HEK293 cells assessed as inhibition of Cd2+ influx up to 500 uM after 5 mins by FLIPR assay. In short, it runs like this: as §2
In test [7] the target is T1, ORAI 1/2/3. Kind of test: Inhibition of ORAl1/2/3 in HEK293 cells assessed as inhibition of Ca2+ influx up to 500 uM after 10 mins by FLIPR assay in presence of thapsigargin. In short, it runs like this: as §1
The target in test [8] is T1, ORAI 1/2/3. Kind of test: Inhibition of ORAl1/2/3 in HEK293 cells assessed as inhibition of Cd2+ influx up to 500 uM after 10 mins by FLIPR assay in presence of thapsigargin. In short, it runs like this: as §1

Consider `FC(F)(F)c1ccc([B-]2(c3ccc(C(F)(F)F)cc3)[NH2+]CCO2)cc1`, for which the IC50 (as a rule, the concentration needed to halve the response being measured) at ORAI 1/2/3 [1] stood at 3.2 µM; in test [2] it was 16.3 µM; in test [3] it was 13.7 µM; at ORAI 1/2/3 [4], 2.1 µM.
As to `CN(C)CCOC(c1ccccc1)c1ccccc1` [DIPHENHYDRAMINE], the inhibition result in test [5] and in test [6] was “inactive” each time. The IC50 at ORAI 1/2/3 [1] and on ORAI 1/2/3 [4] was greater than 500 µM each time.
Regarding `c1ccc([B-]2(c3ccccc3)[NH2+]CCS2)cc1`, the IC50 is 44.6 µM at ORAI 1/2/3 [1], 127 µM in test [2], 93.5 µM in test [3] and 51.8 µM on ORAI 1/2/3 [4].
As for `OB(c1ccccc1)c1ccc(C(F)(F)F)cc1`, the half-inhibitory concentration (IC50) amounted to 11.3 µM in test [2] and 12.5 µM in test [3].
In the case of `OB(O)O`, the inhibition entry (in test [5]; on ORAI 1/2/3 [7]; on ORAI 1/2/3 [8]; in test [6]) was “inactive” each time.
Take `c1ccc(OB(Oc2ccccc2)Oc2ccccc2)cc1`: the inhibition entry (in test [5]; at ORAI 1/2/3 [7]; at ORAI 1/2/3 [8]; in test [6]) was “inactive” throughout.
Turning to `C[N+]1(C)CCO[B-]1(c1ccccc1)c1ccccc1`, the IC50 at ORAI 1/2/3 [1] stood at 5.1 µM; in test [2], 63.6 µM; in test [3] it was 19.8 µM; at ORAI 1/2/3 [4], 8.9 µM.
On to `OB(c1ccccc1)c1ccccc1` [DIPHENYL BORINIC ACID], for which the IC50 came out at 8.7 µM at ORAI 1/2/3 [1], 19.1 µM in test [2], 31.5 µM in test [3] and 9.8 µM at ORAI 1/2/3 [4].
The corresponding values for `c1ccc(-c2ccc([B-]3(c4ccccc4)[NH2+]CCO3)cc2)cc1` (centres undefined) are 7.7 µM, 72.3 µM, 51.3 µM and 13.4 µM.
For `CCCCc1ccc([B-]2(c3ccccc3)[NH2+]CCO2)cc1` (centres undefined), the IC50 on ORAI 1/2/3 [1] stood at 2.4 µM; in test [2], 14.3 µM; in test [3] it was 12.1 µM; on ORAI 1/2/3 [4] it was 3.5 µM.
The corresponding values for `c1ccc([B-]2(c3ccccc3)[NH2+]CCCO2)cc1` are 8.2 µM, 16.2 µM, 28.1 µM and 7.9 µM.
In the same order, the values of `OB(c1ccccc1)c1ccc(Cl)cc1` are 6.4 µM, 9.7 µM, 12 µM and 21.8 µM.
The corresponding values for `Cc1ccccc1[B-]1(c2ccccc2)[NH2+]CCO1` (centres undefined) are 9.9 µM, 31.1 µM, 67.9 µM and 10 µM.
Regarding `Brc1ccc([B-]2(c3ccccc3)[NH2+]CCO2)cc1` (centres undefined), the concentration for half-maximal inhibition (IC50) at ORAI 1/2/3 [1] is 4.9 µM; in test [2], 13.2 µM; in test [3], 9.8 µM; at ORAI 1/2/3 [4], 3.4 µM.
On to `OC(c1ccccc1)c1ccccc1` [DIPHENYLMETHANOL], for which the inhibition result in test [5] and in test [6] was “inactive” in each case. In addition, the IC50 on ORAI 1/2/3 [1] and at ORAI 1/2/3 [4] was greater than 500 µM throughout.
Consider `Cc1ccc([B-]2(c3ccccc3)[NH2+]CCO2)cc1` (centres undefined), for which the IC50 at ORAI 1/2/3 [1] stood at 2.7 µM; in test [2], 18.9 µM; in test [3], 12.9 µM; at ORAI 1/2/3 [4] it was 8.6 µM.
With `Cc1ccc([B-]2(c3ccc(C)cc3)[NH2+]CCO2)cc1`, the IC50 at ORAI 1/2/3 [1] was determined as 7.4 µM; in test [2], 14.4 µM; in test [3], 17.1 µM; on ORAI 1/2/3 [4], 1.6 µM.
In the same order, the values of `c1ccc(B(OB(c2ccccc2)c2ccccc2)c2ccccc2)cc1` are 13.4 µM, 19.2 µM, 17.7 µM and 11.4 µM.
For `Cc1ccc(B(O)c2ccc(C)cc2)cc1`, the IC50 amounted to 25.9 µM at ORAI 1/2/3 [1], 18.6 µM in test [2], 29 µM in test [3] and 23 µM at ORAI 1/2/3 [4].
For the molecule `OB(c1ccc(C(F)(F)F)cc1)c1ccc(C(F)(F)F)cc1`, the half-maximal inhibitory concentration (IC50) on ORAI 1/2/3 [1] amounted to 9.5 µM; in test [2] it was 10.8 µM; in test [3], 11.2 µM; on ORAI 1/2/3 [4] it was 7.6 µM.
The corresponding values for `COc1ccccc1B(O)c1ccccc1OC` are 11.8 µM, greater than 500 µM, greater than 500 µM and 13.2 µM.
On to `COc1ccc([B-]2(c3ccc(OC)cc3)[NH2+]CCO2)cc1`, for which the half-inhibitory concentration (IC50) was 25.8 µM at ORAI 1/2/3 [1], greater than 100 µM in test [2], 89.8 µM in test [3] and 12.4 µM at ORAI 1/2/3 [4].
The corresponding values for `c1ccc([B-]2(c3ccccc3)OCc3cccc[n+]32)cc1` are 10.2 µM, 34.9 µM, 41.5 µM and 10.7 µM.
The corresponding values for `OB(c1ccc(F)cc1)c1ccc(F)cc1` are 17.1 µM, 37.1 µM, 61.6 µM and 26.6 µM.
On to `c1ccc([B-]2(c3ccccc3)OC[C@@H]3CCC[NH+]32)cc1` (some centres undefined), for which the IC50 on ORAI 1/2/3 [1] is 10.2 µM; in test [2], 18.8 µM; in test [3] it was 28 µM; on ORAI 1/2/3 [4], 8.9 µM.
The corresponding values for `c1ccc([B-]2(c3ccccc3)OCC[N+]23CCNCC3)cc1` are 2.2 µM, 15 µM, 24.3 µM and 6 µM.
As for `O=C1O[B-](c2ccccc2)(c2ccccc2)[NH2+][C@H]1Cc1c[nH]c2ccccc12`, the inhibition result in test [5] and in test [6] was “inactive” each time. Besides, the values for the IC50 on ORAI 1/2/3 [1] and on ORAI 1/2/3 [4] were 14.7 µM and 6.9 µM, respectively.
For the molecule `c1ccc([B-]2(c3ccccc3)OC[C@H]3CCC[NH+]32)cc1` (some centres undefined), the IC50 at ORAI 1/2/3 [1] came to 10.1 µM; in test [2], 18.5 µM; in test [3], 30.6 µM; at ORAI 1/2/3 [4], 8 µM.
As for `OB1c2ccccc2CCc2ccccc21`, the half-inhibitory concentration (IC50) on ORAI 1/2/3 [1] was 36.4 µM; in test [2], greater than 500 µM; in test [3] it was greater than 500 µM; on ORAI 1/2/3 [4], 33.3 µM.
Take `COc1ccccc1[B-]1(c2ccccc2OC)[NH2+]CCO1`: the IC50 at ORAI 1/2/3 [1] is 10.5 µM; in test [2], greater than 500 µM; in test [3] it was 412 µM; at ORAI 1/2/3 [4], 11.6 µM.
For the molecule `Fc1ccc([B-]2(c3ccccc3)[NH2+]CCO2)cc1` (centres undefined), the IC50 turned out to be 9.8 µM at ORAI 1/2/3 [1], 18.8 µM in test [2], 33.6 µM in test [3] and 9.3 µM at ORAI 1/2/3 [4].
For `CB(O)O` [METHANE BORONIC ACID], the inhibition result in test [5] and in test [6] was “inactive” in each case. Besides, the 50% inhibitory concentration (IC50) at ORAI 1/2/3 [1] and at ORAI 1/2/3 [4] was greater than 500 µM throughout.
With `Fc1ccc([B-]2(c3ccc(F)cc3)[NH2+]CCO2)cc1`, the IC50 at ORAI 1/2/3 [1] worked out at 5.9 µM; in test [2] it was 17 µM; in test [3], 14.2 µM; at ORAI 1/2/3 [4] it was 9 µM.
The corresponding values for `NCCOC(c1ccccc1)c1ccccc1` are 184.2 µM, 159 µM, greater than 500 µM and 106 µM.
